A short description of one series: Stability in DMSO. It is filed as physicochemical. As to conditions: for free anastrozole observed in DMSO (1H NMR): 2 mM, 15 min.
The subject of series [1] is H295R cells (adrenocortical carcinoma). In words: Sulforhodamine B. In kind it is cell-based, human.
The subject of series [2] is MCF7 cells (ER+ breast cancer). In words: Sulforhodamine B. It is filed as cell-based, human. The settings on record: for Selectivity index (SI): IC50 (MCF12A) / IC50 (MCF7).
The subject of series [3] is MDA-MB-231 cells (ER- / triple negative breast cancer). Kind of series: Sulforhodamine B. In kind it is cell-based, human. The settings on record: for Selectivity index (SI): IC50 (MCF12A) / IC50 (MDA-MB-231).
The target in series [4] is T1, aromatase (CYP19) in H295R cells (Homo sapiens, UniProt P11511).
T1 sequence (P11511 1-503): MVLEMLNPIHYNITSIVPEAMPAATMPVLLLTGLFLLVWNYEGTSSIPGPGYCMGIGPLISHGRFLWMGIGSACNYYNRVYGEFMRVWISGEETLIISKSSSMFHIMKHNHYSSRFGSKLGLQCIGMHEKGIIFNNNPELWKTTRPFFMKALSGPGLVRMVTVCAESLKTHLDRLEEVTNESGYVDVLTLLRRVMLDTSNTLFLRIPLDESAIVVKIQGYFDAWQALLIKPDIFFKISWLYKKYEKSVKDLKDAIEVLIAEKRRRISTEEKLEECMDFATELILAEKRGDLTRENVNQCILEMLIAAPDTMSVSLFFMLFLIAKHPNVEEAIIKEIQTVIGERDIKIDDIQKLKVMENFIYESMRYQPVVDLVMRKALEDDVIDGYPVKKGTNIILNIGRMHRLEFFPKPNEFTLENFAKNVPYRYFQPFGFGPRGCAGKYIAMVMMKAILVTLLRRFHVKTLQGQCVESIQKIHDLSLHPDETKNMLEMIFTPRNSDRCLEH
In words: Tritiated water-release assay of aromatase activity in H295R cells. In kind it is cell-based. A digest of the protocol:
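H295R cells were seeded at 100,000/well in DMEM/F-12 with Nu Serum and ITS for 24 h, then washed with PBS. They were incubated 1.5 h at 37 °C, 5% CO2, in phenol red-free DMEM/F-12 with 54nM 1β-3H-androstenedione plus test compound at 0.1, 1, 10, 100 nM. Released tritiated water was counted by liquid scintillation. Controls were cell-free blanks and 0.1% DMSO. Data are mean ± SD.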

In series [5] the test system is MCF12A cells (non-cancerous breast). In words: Sulforhodamine B. In kind it is cell-based, human.
Series [6] concerns T47D cells (ER+ breast cancer). Kind of series: Sulforhodamine B. It is filed as cell-based, human. As to conditions: for IC50: T47D.
Series [7] in a line: Solubility in culture medium/DMSO and water/DMSO by UV-Vis. In kind it is physicochemical. The essentials: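 Test compound in phenol red-free DMEM-F12 (0.1% DMSO) at 0.01, 0.1, 1, 5, 10, 20 μM, and in water (max 0.5% DMSO) at 1, 5, 10, 15 μM. Each solution was passed through a 0.2 μm syringe filter, then absorbance at 350–370 nm was read on a plate reader. A linear concentration–absorbance relationship was taken to indicate solubility.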

In series [8] the test system is zebrafish (Danio rerio) embryos. Kind of series: Zebrafish embryo toxicity assay. It is filed as in vivo. The settings on record: 0.1, 0.5, 1 μM; 24-96 hpf; vs untreated control. The essentials: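 Wild-type Danio rerio embryos were raised at 28.5 °C. From the 2- or 4-cell stage they were exposed in 5 mL fish medium to test compound at 0.1, 0.5, 1 μM (0.5% DMSO final). Medium was refreshed at 48 h. Mortality, gross morphology and hatching were scored by stereomicroscope every 24 h to 96 hpf, against an untreated control. Triplicates, 60 embryos per treatment from three crosses; mean ± SD.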

A short description of series [9]: Stability in cell culture medium/DMSO. In kind it is physicochemical. As to conditions: 10 μM, full DMEM/F12 medium (max 0.1% DMSO), 37 °C, 1.5 h, HPLC. The essentials:
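Test compound at 10 μM in DMEM/F12 (0.1% DMSO, from DMSO stock) was held 1.5 h at 37 °C. Released ligand was extracted into diethyl ether, then cleaned on silica with acetone. The residue was redissolved in acetone with 100 μM hydrocortisone as external standard. It was run on C18 UHPLC with a 13 min water/acetonitrile gradient at 2 mL/min, with UV detection, and quantified against standard curves. Three replicates.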

The nature of series [10]: Qualitative solubility in water and organic solvents. It is filed as physicochemical.
Series [11] deals with zebrafish (Danio rerio) embryos. The settings on record: concentrations far less than its IC50 value in human cancer cells; cited from earlier work.
[12] abbreviates: H295R, 48 h exposure, SRB assay.
Where [13] appears, read: MDA-MB-231, 48 h exposure, SRB assay.
Setting [14] is: MCF12A (non-cancerous), 48 h exposure, SRB assay.

Turning to RuCp(PPh3)2(ATZ)BF4 [Complex 2], the “free anastrozole observed in DMSO (1H NMR)” value in the series “Stability in DMSO” came to 2%. In “Stability in DMSO” (over 1 h), the “change of UV-Vis absorption spectrum in DMSO” value is recorded as “No apparent change”. The half-maximal inhibitory concentration (IC50) – broadly, the concentration needed to halve the response being measured – was determined as 0.63 µM in [1] (setting [12]); 0.5 µM in series [2] (MCF7, 48 h exposure, SRB assay); 0.39 µM in series [3] (setting [13]); 0.58 µM in series [5] (setting [14]); 0.32 µM in series [6] (48 h exposure, SRB assay). Also, the “Selectivity index (SI)” value stood at 0.92 in series [1] (IC50 (MCF12A) / IC50 (H295R)), 1.16 in series [2], 1.49 in [3] and 1.81 in [6] (IC50 (MCF12A) / IC50 (T47D)). For the same compound, the “aromatase inhibitory activity at higher concentrations” value in [4] (above 10 nM (tested up to 100 nM), 1.5 h, H295R cells) is given as “slight aromatase inhibitory activity”. Further, the “inhibition of aromatase activity” value in series [4] (up to 10 nM, 1.5 h, H295R cells) is “No significant inhibition”. The “solubility in culture medium” value in series [7] (full DMEM/F12 medium (0.1% DMSO)) was at least 20 µM. In series [7] (water (max 0.5% DMSO)), this compound displayed a solubility in water of at least 15 µM. Also, the “hatching delay of zebrafish embryos” value in [8] is listed as “no apparent”. The “mortality of zebrafish embryos” value in series [8] was “no apparent”. For the same compound, in series [8], the “phenotype changes of zebrafish embryos” value was “no apparent”. Also, the “released anastrozole in culture medium” value in series [9] is 4%. Further, the “solubility in organic solvents (qualitative)” value in series [10] was “soluble in acetone, alcohols and dimethyl sulfoxide (DMSO)”. In addition, the “solubility in water (qualitative)” value in series [10] is listed as “poorly soluble in water”.

With `N.N.[Cl][Pt][Cl]` [cisplatin], the IC50 was 86.5 µM in series [1] (setting [12]); 20.1 µM in series [2] (MCF7, 48 h exposure, SRB assay); 32.4 µM in series [3] (setting [13]); 42.7 µM in [5] (setting [14]); above 150 µM in series [6] (48 h exposure, SRB assay). For the same compound, the “Selectivity index (SI)” value is given as 2.12 in series [2] and 1.32 in series [3]. For the same compound, the “hatching rate of zebrafish embryos” value in series [11] is “significant inhibition of hatching rate”.

Turning to `CC(C)(C#N)c1cc(Cn2cncn2)cc(C(C)(C)C#N)c1` [anastrozole, reference compound], the half-inhibitory concentration (IC50) in [1] (Homo sapiens, NCI-H295R, 48 h) is above 100 µM; in [2] (Homo sapiens, MCF7, 48 h), above 100 µM; in series [3] (Homo sapiens, MDA-MB-231, 48 h) it was above 100 µM; in series [5] (Homo sapiens, MCF-12A, 48 h), above 100 µM; in series [6] (Homo sapiens, 48 h), above 100 µM. The inhibition (as a rule, the relative decrease from the control value, in per cent) at 0.01 µM in series [4] (NCI-H295R, read-out: inhibition of aromatase activity) is around 50%.

`CC(C)(C#N)c1cc(Cn2cncn2)cc(C(C)(C)C#N)c1.CS(C)=O.[Cl-].[Cl-].[Cl-].[Cl-].[Na+].[Ru+3]` [Complex 3, Na[trans-RuCl4ATZ(DMSO)]]: the “solubility in water (qualitative)” value in series [10] was “soluble in water”.

Regarding `C1=CCCC=CCC1.CC(C)(C#N)c1cc(Cn2cncn2)cc(C(C)(C)C#N)c1.CC(C)(C#N)c1cc(Cn2cncn2)cc(C(C)(C)C#N)c1.[Cl-].[Cl-].[Ru+2]` [Complex 1, RuCOD(ATZ)2Cl2], the “free anastrozole observed in DMSO (1H NMR)” value in the series “Stability in DMSO” worked out at 25%.

The values are drawn from publication PMC7221417 (European journal of medicinal chemistry, 2020).
